Assay results as given in ChEMBL document CHEMBL1629532, “Design, synthesis, and structure-activity relationships of 3-ethynyl-1H-indazoles as inhibitors of the phosphatidylinositol 3-kinase signaling pathway” (J Med Chem, 2010).
Active and inactive are the calls of the source. The calls are words filed in the database; no cut-off is given here.

What was measured:
[1] = molecular target: Phosphatidylinositol 4,5-bisphosphate 3-kinase catalytic subunit alpha isoform (Homo sapiens, UniProt P42336); assay: Inhibition of PI3Kalpha by LanthaScreen Eu kinase binding assay
Summary of the method: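 Eu kinase binding TR-FRET assay (tracer displacement). PIK3CA/PIK3R1 at 5 nM with kinase tracer 20 nM and Eu-anti-His antibody 2 nM, all final. Buffer 25 mM Tris-HCl, 5 mM MgCl2, 0.02% CHAPS.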

[2] = molecular target: T1, Serine/threonine-protein kinase mTOR (Homo sapiens, UniProt P42345); assay: Inhibition of mTOR by LanthaScreen Eu kinase binding assay
Summary of the method: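 Eu kinase binding TR-FRET displacement with FRAP1 (mTOR) at 5 nM, kinase tracer 20 nM and Eu-anti-GST antibody 2 nM, all final. Buffer 25 mM Tris-HCl, 5 mM MgCl2, 0.02% CHAPS.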

[3] = molecular target: T2, 3-phosphoinositide-dependent protein kinase 1 (Homo sapiens, UniProt O15530); assay: Inhibition of PDK1 by Z'-LYTE kinase activity assay
T2 sequence (O15530 whole entry): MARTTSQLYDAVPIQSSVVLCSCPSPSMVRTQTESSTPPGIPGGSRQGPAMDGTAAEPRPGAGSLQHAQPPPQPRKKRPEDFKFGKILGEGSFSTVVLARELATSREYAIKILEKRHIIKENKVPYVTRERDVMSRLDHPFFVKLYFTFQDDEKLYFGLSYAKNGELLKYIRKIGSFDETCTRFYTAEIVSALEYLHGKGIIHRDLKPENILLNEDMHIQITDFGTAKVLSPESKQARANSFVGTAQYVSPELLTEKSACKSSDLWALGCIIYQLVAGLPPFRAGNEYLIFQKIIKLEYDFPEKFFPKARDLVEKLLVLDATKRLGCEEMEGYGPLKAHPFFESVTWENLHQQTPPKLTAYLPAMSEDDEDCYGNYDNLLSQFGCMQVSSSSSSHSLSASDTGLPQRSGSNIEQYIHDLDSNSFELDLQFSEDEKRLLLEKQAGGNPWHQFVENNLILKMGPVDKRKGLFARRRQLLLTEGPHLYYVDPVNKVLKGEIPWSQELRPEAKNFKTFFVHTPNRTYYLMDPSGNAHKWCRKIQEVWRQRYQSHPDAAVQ

[4] = molecular target: RAC-alpha serine/threonine-protein kinase (Homo sapiens) (UniProt P31749); assay: Inhibition of AKT1 by biochemical assay
[5] = molecular target: T1, Serine/threonine-protein kinase mTOR; assay: Inhibition of mTORC1 expressed in HEK293 cells assessed as PRAS40 Ser183 phosphorylation level by LanthaScreen cellular assay; type: cell-based
Summary of the method: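 HEK293E cells stably expressing GFP-substrate fusions (AKT for pThr308; PRAS40 for pSer183), 20,000 per well, serum-starved overnight in low-glucose DMEM + 0.1% BSA. Lysed with 2 nM Tb-labeled phosphospecific antibody; TR-FRET read after 2 h at room temperature. IC50 by curve fitting.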

MDA-MB-231 = assay: Growth inhibition of human MDA-MB-231 cells after 72 hrs by ATPlite assay; type: functional; details: MDA-MB-231, 72 h
Summary of the method: (§1)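 Cells seeded at about 3000 per well, grown 24 h, then given fresh medium and test compound in triplicate at 0.5 to 100µM in DMSO (0.5% final). Exposure 72 h at 37 °C, 5% CO₂. Viability measured by ATPlite luminescence and normalized to DMSO-treated controls. GI50 obtained by curve fitting. HeLa cultured in DMEM/10% FBS; MCF7, MDA-MB-231 and PC3 cultured in RPMI+GlutaMAX/10% FBS.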

[6] = molecular target: Phosphatidylinositol 4,5-bisphosphate 3-kinase catalytic subunit gamma isoform (Homo sapiens, UniProt P48736); assay: Inhibition of PI3Kgamma
PC-3 = assay: Growth inhibition of human PC3 cells after 72 hrs by ATPlite assay; type: functional; details: PC-3, 72 h; summary of the method: as §1
MCF7 = assay: Growth inhibition of human MCF7 cells after 72 hrs by ATPlite assay; type: functional; details: MCF7, 72 h; summary of the method: as §1
[7] = molecular target: T3, Phosphatidylinositol 4,5-bisphosphate 3-kinase catalytic subunit delta isoform (Homo sapiens, UniProt O00329); assay: Inhibition of PI3Kdelta; details: read-out: IC50
T3 sequence (O00329 whole entry): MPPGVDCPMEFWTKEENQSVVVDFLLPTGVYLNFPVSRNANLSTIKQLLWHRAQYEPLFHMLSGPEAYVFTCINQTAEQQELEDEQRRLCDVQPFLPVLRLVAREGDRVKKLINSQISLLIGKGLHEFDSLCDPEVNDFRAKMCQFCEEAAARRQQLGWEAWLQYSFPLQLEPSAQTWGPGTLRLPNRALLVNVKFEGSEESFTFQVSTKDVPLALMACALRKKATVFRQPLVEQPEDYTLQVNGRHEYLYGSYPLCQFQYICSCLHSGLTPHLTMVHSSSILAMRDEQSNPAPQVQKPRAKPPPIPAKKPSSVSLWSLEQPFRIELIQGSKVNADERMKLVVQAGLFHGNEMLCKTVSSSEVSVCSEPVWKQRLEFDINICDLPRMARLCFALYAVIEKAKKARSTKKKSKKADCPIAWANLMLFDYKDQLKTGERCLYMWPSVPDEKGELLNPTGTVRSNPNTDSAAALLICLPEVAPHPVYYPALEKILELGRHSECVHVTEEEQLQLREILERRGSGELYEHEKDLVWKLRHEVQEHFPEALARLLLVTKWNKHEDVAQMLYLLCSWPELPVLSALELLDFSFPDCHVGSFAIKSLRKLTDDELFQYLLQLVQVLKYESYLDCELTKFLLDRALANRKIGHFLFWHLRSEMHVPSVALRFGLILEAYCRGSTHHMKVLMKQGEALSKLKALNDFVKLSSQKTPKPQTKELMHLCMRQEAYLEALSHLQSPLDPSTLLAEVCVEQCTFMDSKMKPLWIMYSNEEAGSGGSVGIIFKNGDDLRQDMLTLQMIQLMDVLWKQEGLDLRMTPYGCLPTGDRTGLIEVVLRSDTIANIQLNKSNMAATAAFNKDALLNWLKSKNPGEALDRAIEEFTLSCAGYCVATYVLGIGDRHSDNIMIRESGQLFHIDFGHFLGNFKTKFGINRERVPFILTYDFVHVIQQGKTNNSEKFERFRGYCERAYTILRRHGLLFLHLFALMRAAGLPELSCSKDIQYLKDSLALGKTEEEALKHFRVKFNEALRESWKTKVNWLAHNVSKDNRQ

Plasma = assay: Metabolic stability in rat plasma assessed as compound remaining at 1 uM after 60 mins by Lc/Ms method; type: ADME, cell-free; details: 1 h
Summary of the method: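 Compound at 1 µM (2.5% DMSO final) in fresh rat plasma at 37 °C. Stopped at 0, 30 and 60 min with two volumes methanol plus internal standard, then LC-MS. Percent parent remaining relative to 0 min, from peak area ratios to internal standard. Duplicate runs, with a plasma-labile positive control.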

HeLa = assay: Growth inhibition of human HeLa cells after 72 hrs by ATPlite assay; type: functional; summary of the method: as §1
Liver microsomes = assay: Metabolic stability in rat liver microsomes; type: ADME, Microsome
Summary of the method: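 Rat liver microsomes (1 mg/ml protein) with 4µM compound in 50mM phosphate pH 7.2. Pre-incubated 5 min at 37.5 °C, then started with 2mM NADPH and run 1 h. Samples taken every 15 min, quenched in methanol with internal standard, analyzed by LC-MS. Duplicate runs alongside two control compounds of known half-life. Half-life reported.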

Chain of RAC-alpha serine/threonine-protein kinase (Homo sapiens) (P31749 whole entry): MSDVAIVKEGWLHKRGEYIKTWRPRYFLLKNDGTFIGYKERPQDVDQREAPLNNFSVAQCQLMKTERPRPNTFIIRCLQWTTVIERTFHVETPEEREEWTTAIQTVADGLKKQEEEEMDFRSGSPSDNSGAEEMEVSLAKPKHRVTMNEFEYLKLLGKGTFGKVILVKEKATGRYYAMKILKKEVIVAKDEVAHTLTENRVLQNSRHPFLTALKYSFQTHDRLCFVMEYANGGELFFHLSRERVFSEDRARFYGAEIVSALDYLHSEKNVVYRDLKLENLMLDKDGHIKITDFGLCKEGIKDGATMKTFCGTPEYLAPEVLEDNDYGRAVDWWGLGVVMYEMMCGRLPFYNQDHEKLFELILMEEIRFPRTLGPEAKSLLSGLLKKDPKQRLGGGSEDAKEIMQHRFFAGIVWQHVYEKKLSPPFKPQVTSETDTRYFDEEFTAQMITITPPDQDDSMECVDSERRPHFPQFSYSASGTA
Chain of Phosphatidylinositol 4,5-bisphosphate 3-kinase catalytic subunit alpha isoform (P42336 whole entry, canonical isoform): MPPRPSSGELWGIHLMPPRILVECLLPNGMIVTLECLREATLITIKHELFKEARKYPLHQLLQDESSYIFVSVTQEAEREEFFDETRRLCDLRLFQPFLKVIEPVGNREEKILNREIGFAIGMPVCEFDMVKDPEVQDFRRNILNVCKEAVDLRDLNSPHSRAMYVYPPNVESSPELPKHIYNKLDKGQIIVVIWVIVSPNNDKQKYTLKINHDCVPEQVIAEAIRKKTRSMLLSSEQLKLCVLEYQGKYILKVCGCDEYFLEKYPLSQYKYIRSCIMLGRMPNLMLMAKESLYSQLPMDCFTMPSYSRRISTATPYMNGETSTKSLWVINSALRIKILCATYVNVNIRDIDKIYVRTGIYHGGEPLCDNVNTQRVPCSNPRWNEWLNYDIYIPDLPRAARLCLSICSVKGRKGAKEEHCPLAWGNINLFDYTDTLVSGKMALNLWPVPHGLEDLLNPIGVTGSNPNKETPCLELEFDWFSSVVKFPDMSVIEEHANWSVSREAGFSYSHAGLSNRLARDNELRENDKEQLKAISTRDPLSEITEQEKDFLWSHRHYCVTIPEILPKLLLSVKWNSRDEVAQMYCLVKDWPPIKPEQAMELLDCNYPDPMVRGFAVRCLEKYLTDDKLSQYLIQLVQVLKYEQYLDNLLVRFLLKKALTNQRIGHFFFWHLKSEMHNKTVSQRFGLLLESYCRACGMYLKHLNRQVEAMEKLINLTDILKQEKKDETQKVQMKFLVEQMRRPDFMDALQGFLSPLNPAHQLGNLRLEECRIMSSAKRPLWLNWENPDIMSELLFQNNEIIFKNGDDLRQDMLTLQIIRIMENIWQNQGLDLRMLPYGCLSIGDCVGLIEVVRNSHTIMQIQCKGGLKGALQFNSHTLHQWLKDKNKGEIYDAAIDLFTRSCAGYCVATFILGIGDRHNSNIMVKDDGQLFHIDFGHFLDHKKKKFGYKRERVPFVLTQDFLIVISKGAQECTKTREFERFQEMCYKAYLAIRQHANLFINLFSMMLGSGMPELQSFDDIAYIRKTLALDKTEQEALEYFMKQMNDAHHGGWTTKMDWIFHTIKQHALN
Chain of Phosphatidylinositol 4,5-bisphosphate 3-kinase catalytic subunit gamma isoform (P48736 whole entry, canonical isoform): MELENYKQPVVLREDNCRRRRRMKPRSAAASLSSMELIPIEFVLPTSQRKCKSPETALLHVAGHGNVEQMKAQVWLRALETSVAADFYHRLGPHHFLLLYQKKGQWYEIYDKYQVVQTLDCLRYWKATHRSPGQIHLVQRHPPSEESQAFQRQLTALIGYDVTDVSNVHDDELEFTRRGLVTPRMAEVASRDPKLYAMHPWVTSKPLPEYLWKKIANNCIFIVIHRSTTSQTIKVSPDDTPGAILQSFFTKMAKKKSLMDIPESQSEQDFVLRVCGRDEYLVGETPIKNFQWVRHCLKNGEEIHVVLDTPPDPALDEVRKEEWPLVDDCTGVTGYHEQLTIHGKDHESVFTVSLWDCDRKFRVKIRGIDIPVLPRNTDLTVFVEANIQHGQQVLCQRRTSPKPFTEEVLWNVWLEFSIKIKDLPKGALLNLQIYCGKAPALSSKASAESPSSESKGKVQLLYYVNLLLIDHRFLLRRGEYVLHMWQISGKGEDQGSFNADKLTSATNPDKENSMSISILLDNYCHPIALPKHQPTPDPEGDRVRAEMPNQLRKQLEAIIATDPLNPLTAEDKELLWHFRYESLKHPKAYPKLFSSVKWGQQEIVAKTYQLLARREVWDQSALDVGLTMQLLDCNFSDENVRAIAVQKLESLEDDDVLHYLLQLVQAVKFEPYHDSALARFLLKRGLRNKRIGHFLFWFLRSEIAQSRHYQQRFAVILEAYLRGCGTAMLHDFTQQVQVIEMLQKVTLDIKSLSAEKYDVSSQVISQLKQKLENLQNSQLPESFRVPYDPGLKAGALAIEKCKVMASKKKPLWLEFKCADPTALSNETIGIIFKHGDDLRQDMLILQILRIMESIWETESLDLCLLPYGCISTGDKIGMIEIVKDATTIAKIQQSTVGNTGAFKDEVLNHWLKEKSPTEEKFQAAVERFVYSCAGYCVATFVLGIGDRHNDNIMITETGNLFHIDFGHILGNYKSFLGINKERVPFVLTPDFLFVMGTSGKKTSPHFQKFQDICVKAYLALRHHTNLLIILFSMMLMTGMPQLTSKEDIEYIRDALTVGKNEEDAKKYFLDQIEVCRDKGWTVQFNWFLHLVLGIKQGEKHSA

SMILES | IC50 [1] [µM] | IC50 [2] [µM] | IC50 [3] [µM] | inhibition [4] | IC50 [5] [µM] | GI50 (MDA-MB-231) [µM] | IC50 [6] [µM] | GI50 (PC-3) [µM] | GI50 (MCF7) [µM] | IC50 [7] [µM] | Stability (Plasma) [%] | GI50 (HeLa) [µM] | t1/2 (Liver microsomes) [h]
C(#Cc1n[nH]c2ccccc12)c1ccsc1 | > 100 | > 100 | > 100 | inactive | > 100 |  |  |  |  |  |  |  | 
N#Cc1ccc(C#Cc2n[nH]c3ccccc23)cc1 | > 100 | > 100 | > 100 | inactive | > 50 |  |  |  |  |  |  |  | 
Nc1cccc(C#Cc2n[nH]c3ccccc23)c1 |  |  |  | inactive |  | 8.29 | > 100 | 2.84 | 10.4 | > 100 | 100 | 5.21 | > 1
C(#Cc1n[nH]c2ccccc12)c1cccnc1 |  | > 100 |  | inactive | > 50 | 10.5 |  | 6.81 | 3.66 |  |  | 5.21 | 
CN(C)CC#Cc1n[nH]c2ccccc12 | > 50 | > 100 | > 100 | inactive | > 50 |  |  |  |  |  |  |  | 
C(#CC1CC1)c1n[nH]c2ccccc12 | > 100 | > 100 | > 100 | inactive | > 50 |  |  |  |  |  |  |  | 
FC(F)(F)c1cc(C#Cc2n[nH]c3ccccc23)cc(C(F)(F)F)c1 | > 100 | > 100 | > 100 | inactive | > 100 |  |  |  |  |  |  |  | 
Nc1ccccc1C#Cc1n[nH]c2ccccc12 | > 100 | > 100 | > 100 | inactive | > 50 |  |  |  |  |  |  |  | 

Other lines, results leading:

IC50 [1] [µM] | IC50 [2] [µM] | IC50 [3] [µM] | inhibition [4] | IC50 [5] [µM] | GI50 (MDA-MB-231) [µM] | IC50 [6] [µM] | GI50 (PC-3) [µM] | GI50 (MCF7) [µM] | IC50 [7] [µM] | Stability (Plasma) [%] | GI50 (HeLa) [µM] | t1/2 (Liver microsomes) [h] | SMILES
> 100 | > 100 | > 25 | inactive | > 50 |  |  |  |  |  |  |  |  | C(#Cc1n[nH]c2ccccc12)c1ccccn1
> 100 | > 100 | > 50 | inactive | > 50 |  |  |  |  |  |  |  |  | C(#Cc1n[nH]c2ccccc12)c1ccccc1
> 100 | > 100 | > 100 | inactive | > 200 |  |  |  |  |  |  |  |  | Fc1cc(F)cc(C#Cc2n[nH]c3ccccc23)c1
9 | 5 | > 50 | inactive | > 10 |  |  |  |  |  |  |  |  | C(#Cc1n[nH]c2ncccc12)c1cccnc1
1.05 | 4.97 | 39.2 | inactive | 10.8 | 8.28 | > 100 | 2.51 | 3.23 | > 100 |  |  |  | Nc1ccc(C#Cc2n[nH]c3ccccc23)cc1
> 100 | > 100 | > 100 | inactive | > 50 |  |  |  |  |  |  |  |  | C(#CC1CCCC1)c1n[nH]c2ccccc12
3.05 |  | > 50 | inactive |  |  |  |  |  |  |  |  |  | C(#Cc1n[nH]c2ncccc12)c1ccncc1
